Test results taken from ChEMBL document CHEMBL1833822, “Efficient synthesis of apricoxib, CS-706, a selective cyclooxygenase-2 inhibitor, and evaluation of inhibition of prostaglandin E2 production in inflammatory breast cancer cells” (2011).

Assays:
Format in all cases: functional
SUM149PT [1] = test: Inhibition of sodium arachidonate-induced PGE2 production in human SUM149 cells assessed as PGE2 level per 1000 cells at 0.1 uM preincubated for 2 hrs before sodium arachidonate challenge measured after 2 hrs by competitive EIA (reference value: 3.15 +/- 0.19 pg/mL)
Outline: (§1)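 Cells seeded in triplicate, grown at 37°C, 5% CO2 to 80% confluence, washed with PBS, then given fresh medium with inhibitor (0.1, 1, 10 μM) or DMSO vehicle. After 2 h preincubation at 37°C, sodium arachidonate was added to 10 μM final for 2 h more. Supernatant PGE2 was measured by competitive EIA and normalized to trypsinized cell count (pg/mL/1000 cells). Three runs, mean ± SD.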

SUM149PT [2] = test: Inhibition of sodium arachidonate-induced PGE2 production in human SUM149 cells assessed as PGE2 level per 1000 cells at 1 uM preincubated for 2 hrs before sodium arachidonate challenge measured after 2 hrs by competitive EIA (reference value: 3.15 +/- 0.19 pg/mL); outline: as §1
SUM149PT [3] = test: Inhibition of sodium arachidonate-induced PGE2 production in human SUM149 cells assessed as PGE2 level per 1000 cells at 10 uM preincubated for 2 hrs before sodium arachidonate challenge measured after 2 hrs by competitive EIA (reference value: 3.15 +/- 0.19 pg/mL); outline: as §1
[4] = Inhibition of sodium arachidonate-induced PGE2 production in human SUM190 cells assessed as PGE2 level per 1000 cells at 0.1 uM preincubated for 2 hrs before sodium arachidonate challenge measured after 2 hrs by competitive EIA (reference value: 6.43 +/- 1.87 pg/mL); outline: as §1
[5] = Inhibition of sodium arachidonate-induced PGE2 production in human SUM190 cells assessed as PGE2 level per 1000 cells at 1 uM preincubated for 2 hrs before sodium arachidonate challenge measured after 2 hrs by competitive EIA (reference value: 6.43 +/- 1.87 pg/mL); outline: as §1
[6] = Inhibition of sodium arachidonate-induced PGE2 production in human SUM190 cells assessed as PGE2 level per 1000 cells at 10 uM preincubated for 2 hrs before sodium arachidonate challenge measured after 2 hrs by competitive EIA (reference value: 6.43 +/- 1.87 pg/mL); outline: as §1
SUM149PT [7] = test: Inhibition of sodium arachidonate-induced PGE2 production in human SUM149 cells at 100 nM preincubated for 2 hrs before sodium arachidonate challenge measured after 2 hrs by competitive EIA; outline: as §1
SUM149PT [8] = test: Inhibition of sodium arachidonate-induced PGE2 production in human SUM149 cells at 1 uM preincubated for 2 hrs before sodium arachidonate challenge measured after 2 hrs by competitive EIA; outline: as §1
SUM149PT [9] = test: Inhibition of sodium arachidonate-induced PGE2 production in human SUM149 cells at 10 uM preincubated for 2 hrs before sodium arachidonate challenge measured after 2 hrs by competitive EIA; outline: as §1

SMILES	Activity (SUM149PT [1])	Activity (SUM149PT [2])	Activity (SUM149PT [3])	Activity [4]	Activity [5]	Activity [6]	inhibition at 0.1 µM (SUM149PT [7])	inhibition at 1 µM (SUM149PT [8])	inhibition at 10 µM (SUM149PT [9])
CCOc1ccc(-c2cc(C)cn2-c2ccc(S(N)(=O)=O)cc2)cc1 [APRICOXIB]	0.97 pg/mL	0.28 pg/mL	0.11 pg/mL	2.1 pg/mL	0.5 pg/mL	0.22 pg/mL	70%	91%	97%
Cc1ccc(-c2cc(C(F)(F)F)nn2-c2ccc(S(N)(=O)=O)cc2)cc1 [CELECOXIB]	1.19 pg/mL	0.43 pg/mL	0.13 pg/mL	2.87 pg/mL	0.81 pg/mL	0.18 pg/mL			
